Measured values from ChEMBL document CHEMBL1134284, “The biological effects of structural variation at the meta position of the aromatic rings and at the end of the alkenyl chain in the alkenyldiarylmethane series of non-nucleoside reverse transcriptase inhibitors” (J Med Chem, 2001).

Key:
[1] = tested on: Human immunodeficiency virus type 1 (RF/HAT ISOLATE); experiment: Inhibitory concentration for cytopathicity of HIV-1RF in CEM-SS cells; format: functional, organism-based; details: Human immunodeficiency virus 1, RF
Summary of the method: (§1)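 CEM-SS cells kept in RPMI 1640 with 10% heat-inactivated FBS, 2 mM glutamine, penicillin/streptomycin. Microtiter assay with cytopathic HIV-1 RF, or mock infection for toxicity. Viability read by MTS/phenazine ethosulfate reduction (absorbance 490 nm) 6 days after infection. […] Triplicate.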

[2] = Ratio of CC50/EC50 was determined; format: cell-based; details: human, CEM-SS cells; read-out: TI
Summary of the method: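 HIV-1 RF–infected CEM-SS cells (RPMI 1640, 10% heat-inactivated FBS, 2 mM glutamine, penicillin/streptomycin), plus mock-infected CEM-SS in parallel. Cell killing and viability were read by MTS/phenazine ethosulfate reduction at 490 nm 6 days after infection. […] Index = CC50 ÷ EC50. Triplicate tests.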

CEM-SS [3] = experiment: Concentration required for cytotoxicity against mock infected CEM-SS cells; format: functional; details: Homo sapiens; summary of the method: as §1
[4] = target: Human immunodeficiency virus type 1 reverse transcriptase (Human immunodeficiency virus 1, UniProt Q72547); experiment: Inhibitory activity against HIV-1 Reverse Transcriptase with rCdG as the template primer
Summary of the method: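 Cell-free assay with purified recombinant HIV-1 RT (p66/p51 dimer). Activity measured as [32P]GTP incorporation into the poly(rC)/oligo(dG) homopolymer template/primer. IC50 is reported as inhibition of enzyme activity.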

CEM-SS [5] = experiment: Inhibitory concentration for cytopathicity of HIV-1RF in CEM-SS cells; Not active; format: functional, cell-based, Homo sapiens; summary of the method: as §1

| SMILES | EC50 [1] | selectivity ratio [2] | CC50 (CEM-SS [3]) | IC50 [4] | EC50 (CEM-SS [5]) |
| --- | --- | --- | --- | --- | --- |
| COC(=O)CCCC=C(c1cc(C)c(OC)c(C(=O)OC)c1)c1cc(C)c(OC)c(C(=O)OC)c1 | 0.25 µM | 24 | 6 µM | < 1 µM |  |
| COC(=O)c1cc(C(=CCCC[S+](C)[O-])c2cc(Cl)c(OC)c(C(=O)OC)c2)cc(Cl)c1OC (configuration not stated) | 11.7 µM | 3.15 | 36.9 µM |  |  |
| C=CCCCC=C(c1cc(Br)c(OC)c(C(=O)OC)c1)c1cc(Br)c(OC)c(C(=O)OC)c1 | 8.2 µM | > 24 | > 200 µM | 99 µM |  |
| COC(=O)c1cc(C(=CCCCC(=O)SC)c2cc(Cl)c(OC)c(C(=O)OC)c2)cc(Cl)c1OC | 2.42 µM | 5.15 | 12.5 µM |  |  |
| COC(=O)c1cc(C(=CCCN2CCOC2=O)c2cc(Cl)c(OC)c(C(=O)OC)c2)cc(Cl)c1OC | 2.15 µM | 6.02 | 13 µM | 9.47 µM |  |
| COC(=O)c1cc(C(=CCCCC(OC)OC)c2cc(Cl)c(OC)c(C(=O)OC)c2)cc(Cl)c1OC |  |  | 18.1 µM | > 100 µM |  |
| C=CCCCC=C(c1cc(Cl)c(OC)c(C(=O)OC)c1)c1cc(Cl)c(OC)c(C(=O)OC)c1 | 13 µM | > 15 | > 200 µM | 258 µM |  |
| COC(=O)c1cc(C(=CCCCSC)c2cc(Cl)c(OC)c(C(=O)OC)c2)cc(Cl)c1OC | 5.31 µM | > 3.77 | > 20 µM | > 100 µM |  |
| COC(=O)c1cc(C(=CCCCC(=O)N(C)C)c2cc(Cl)c(OC)c(C(=O)OC)c2)cc(Cl)c1OC | 0.38 µM | 6.94 | 2.65 µM | 0.687 µM |  |
| CN/C(S)=N/CCC=C(c1cc(Cl)c(OC)c(C(=O)OC)c1)c1cc(Cl)c(OC)c(C(=O)OC)c1 |  |  | 1.36 µM | > 100 µM | Not Active |
| CCCCCC=C(c1ccc(OC)c(C(=O)OC)c1)c1ccc(OC)c(C(=O)OC)c1 |  |  | 14 µM |  |  |
| CCCCCC=C(c1cc(I)c(OC)c(C(=O)OC)c1)c1cc(I)c(OC)c(C(=O)OC)c1 |  |  | > 316 µM |  |  |
| CCOC(=O)NCCC=C(c1cc(Cl)c(OC)c(C(=O)OC)c1)c1cc(Cl)c(OC)c(C(=O)OC)c1 | 0.71 µM | 17.2 | 12.2 µM | 1.93 µM |  |
| COC(=O)c1cc(C(=CCCCS(C)(=O)=O)c2cc(Cl)c(OC)c(C(=O)OC)c2)cc(Cl)c1OC |  |  | 14.9 µM |  | Not Active |
| C#CCCCC=C(c1cc(Br)c(OC)c(C(=O)OC)c1)c1cc(Br)c(OC)c(C(=O)OC)c1 | 4.7 µM | > 43 | > 200 µM | 6 µM |  |
| COC(=O)c1cc(C(=CCCCC(=O)OC(C)C)c2cc(Br)c(OC)c(C(=O)OC)c2)cc(Br)c1OC | 4.33 µM | 3.79 | 16.4 µM | 70.8 µM |  |
| COC(=O)c1cc(C(=CCCCc2ccccc2)c2cc(Br)c(OC)c(C(=O)OC)c2)cc(Br)c1OC | 13.1 µM | > 15 | > 200 µM | > 100 µM |  |
| CCNC(=O)NCCC=C(c1cc(Cl)c(OC)c(C(=O)OC)c1)c1cc(Cl)c(OC)c(C(=O)OC)c1 |  |  | 14.6 µM | > 100 µM | Not Active |
| CCCOC(=O)CCCC=C(c1cc(Br)c(OC)c(C(=O)OC)c1)c1cc(Br)c(OC)c(C(=O)OC)c1 | 1.14 µM | > 17.5 | > 20 µM | 9.15 µM |  |
| CCCOC(=O)CCCC=C(c1cc(Cl)c(OC)c(C(=O)OC)c1)c1cc(Cl)c(OC)c(C(=O)OC)c1 | 1.29 µM | 10.8 | 13.9 µM | 8.3 µM |  |
| COC(=O)CCCC=C(c1cc(C(=O)OC)c(OC)c(C(F)(F)F)c1)c1cc(C(=O)OC)c(OC)c(C(F)(F)F)c1 | 14.3 µM | 1.2 | 17.2 µM | > 200 µM |  |
| COC(=O)NCCC=C(c1cc(Cl)c(OC)c(C(=O)OC)c1)c1cc(Cl)c(OC)c(C(=O)OC)c1 | 1.22 µM | 10.2 | 12.4 µM | 4.43 µM |  |
| C#CCCCC=C(c1cc(Cl)c(OC)c(C(=O)OC)c1)c1cc(Cl)c(OC)c(C(=O)OC)c1 | 1.3 µM | 33 | 42.7 µM |  |  |
